Assays:
[1] = system: K562; assay: Growth inhibition in human K562 cells at 3 uM after 72 hrs by MTT assay; type: functional; settings: K562, 72 h, read-out: GI
[2] = system: K562; assay: Growth inhibition in doxorubicin-resistant human K562 cells overexpressing Pgp at 3 uM after 72 hrs by MTT assay; type: functional; settings: K562, 72 h, read-out: GI
[3] = molecular target: T1, ATP-dependent translocase ABCB1 (Homo sapiens, UniProt P08183); assay: Inhibition of P-glycoprotein-mediated multidrug resistance in human doxorubicin-resistant K562 cells assessed as maximal increase in nuclear concentration of pirarubicin by spectrofluorimetry relative to sensitive K562 cells; type: cell-based
Method in brief: (§1)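 Pirarubicin uptake was measured in doxorubicin-resistant K562/DOX cells, which overexpress only Pgp, by continuous spectrofluorometry (excitation 480 nm, emission 590 nm) after incubation. R is the fold increase in nuclear pirarubicin with inhibitor, from 0 (no inhibitor) to 1 (equal to sensitive cells). Rmax is the maximal attainable R. Reported concentrations are those giving R = 0.2 or R = 0.5.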

[4] = molecular target: T1, ATP-dependent translocase ABCB1; assay: Inhibition of P-glycoprotein-mediated multidrug resistance in human doxorubicin-resistant K562 cells assessed as drug level causing 50% increase in nuclear concentration of pirarubicin by spectrofluorimetry; type: cell-based; settings: read-out: INH; method in brief: as §1
[5] = system: K562; assay: Growth inhibition in doxorubicin-resistant human K562 cells overexpressing Pgp at 1 uM after 72 hrs by MTT assay; type: functional; settings: K562, 72 h, read-out: GI
[6] = system: K562; assay: Growth inhibition in human K562 cells at 1 uM after 72 hrs by MTT assay; type: functional; settings: K562, 72 h, read-out: GI
[7] = molecular target: T1, ATP-dependent translocase ABCB1; assay: Inhibition of P-glycoprotein-mediated multidrug resistance in human doxorubicin-resistant K562 cells assessed as drug level causing 20% increase in nuclear concentration of pirarubicin by spectrofluorimetry; type: cell-based; method in brief: as §1

T1 sequence (P08183 whole entry): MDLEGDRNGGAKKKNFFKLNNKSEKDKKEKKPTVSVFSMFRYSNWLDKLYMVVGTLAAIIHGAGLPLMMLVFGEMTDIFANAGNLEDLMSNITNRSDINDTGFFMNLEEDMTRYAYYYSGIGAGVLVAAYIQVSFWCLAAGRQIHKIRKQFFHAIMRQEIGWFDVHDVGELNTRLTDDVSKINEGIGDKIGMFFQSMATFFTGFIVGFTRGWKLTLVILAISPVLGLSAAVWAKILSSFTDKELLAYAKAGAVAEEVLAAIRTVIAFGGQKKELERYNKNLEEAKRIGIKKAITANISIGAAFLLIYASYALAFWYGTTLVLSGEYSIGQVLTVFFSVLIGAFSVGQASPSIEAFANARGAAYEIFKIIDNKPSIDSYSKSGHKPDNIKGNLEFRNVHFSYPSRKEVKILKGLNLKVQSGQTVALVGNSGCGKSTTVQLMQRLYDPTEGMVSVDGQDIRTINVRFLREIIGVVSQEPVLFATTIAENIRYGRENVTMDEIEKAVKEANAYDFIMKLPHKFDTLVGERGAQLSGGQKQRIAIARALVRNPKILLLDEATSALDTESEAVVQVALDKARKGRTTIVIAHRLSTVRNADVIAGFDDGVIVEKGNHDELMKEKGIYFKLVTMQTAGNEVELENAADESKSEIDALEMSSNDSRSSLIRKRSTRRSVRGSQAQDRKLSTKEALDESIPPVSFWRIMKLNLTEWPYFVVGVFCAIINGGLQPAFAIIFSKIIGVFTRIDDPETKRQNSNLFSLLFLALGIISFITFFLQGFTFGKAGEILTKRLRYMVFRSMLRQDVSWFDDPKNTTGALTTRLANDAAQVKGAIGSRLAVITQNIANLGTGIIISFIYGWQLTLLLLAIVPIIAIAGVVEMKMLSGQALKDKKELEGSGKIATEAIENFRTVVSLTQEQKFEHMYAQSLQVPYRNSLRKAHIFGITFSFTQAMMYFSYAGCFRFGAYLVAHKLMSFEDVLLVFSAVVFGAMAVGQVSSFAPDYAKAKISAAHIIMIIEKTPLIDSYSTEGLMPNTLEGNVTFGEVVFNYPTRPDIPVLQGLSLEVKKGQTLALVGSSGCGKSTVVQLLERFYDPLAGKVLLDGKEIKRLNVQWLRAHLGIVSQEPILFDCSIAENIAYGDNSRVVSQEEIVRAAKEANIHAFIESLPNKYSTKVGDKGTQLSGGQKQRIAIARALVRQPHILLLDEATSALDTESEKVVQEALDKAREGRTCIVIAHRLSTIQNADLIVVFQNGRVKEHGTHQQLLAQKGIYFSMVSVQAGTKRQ

Row | fold change (FC) [3] | IC50 [4] | INH [7] | SMILES | inhibition of growth at 3 µM [1] | inhibition of growth at 3 µM [2] | inhibition of growth at 1 µM [5] | inhibition of growth at 1 µM [6]
1 | 0.85 | 0.24 µM |  | COc1cc(/C=C/C(=O)OCCCN(C)CCCOC(=O)/C=C/c2ccc(-c3ccccc3)cc2)cc(OC)c1OC | ≤ 10% | ≤ 10% | ≤ 10% | ≤ 10%
2 | 0.57 | 0.19 µM |  | COc1ccc(/C=C/C(=O)OCCCN(C)CCCOC(=O)c2c3ccccc3cc3ccccc23)cc1OC |  |  |  | 
3 | 0.5 | 0.4 µM |  | COc1ccc(C(C(=O)OCCCCCN(C)CCCCCOC(=O)/C=C/c2cc(OC)c(OC)c(OC)c2)c2ccc(OC)cc2)cc1 |  |  |  | 
4 | 0.73 | 0.23 µM |  | COc1cc(/C=C/C(=O)OCCCN(C)CCCOC(=O)CN2C(=O)C3C4c5ccccc5C(c5ccccc54)C3C2=O)cc(OC)c1OC (centres undefined) |  |  |  | 
5 | 0.98 | 0.41 µM |  | COc1ccc(/C=C/C(=O)OCCCN(C)CCCOC(=O)c2c3ccccc3c(Cl)c3ccccc23)cc1OC |  |  |  | 
6 | 0.7 | 0.05 µM |  | COc1ccc(C(C#N)(CCCNCc2c3ccccc3cc3ccccc23)C(C)C)cc1OC (centres undefined) |  |  |  | 
7 | 0.63 | 0.39 µM |  | COc1cc(/C=C/C(=O)OCCCN(C)CCCOC(=O)CCN2C(=O)C3C4c5ccccc5C(c5ccccc54)C3C2=O)cc(OC)c1OC (centres undefined) |  |  |  | 
8 | 0.77 | 0.22 µM |  | COc1cc(/C=C/C(=O)OCCCN(C)CCCOC(=O)c2ccc(-c3ccccc3)cc2)cc(OC)c1OC |  |  |  | 
9 | 0.4 |  | 0.36 µM | COc1cc(/C=C/C(=O)OCCCCCN(C)CCCCCOC(=O)/C=C/c2ccc(-c3ccccc3)cc2)cc(OC)c1OC |  |  |  | 
10 | 1 | 0.17 µM |  | COc1ccc(/C=C/C(=O)OCCCCCN(C)CCCCCOC(=O)c2c3ccccc3cc3ccccc23)cc1OC | ≤ 10% | ≤ 10% | ≤ 10% | ≤ 10%
11 | 0.79 | 0.08 µM |  | COc1ccc(C(C(=O)OCCCN(C)CCCOC(=O)/C=C/c2cc(OC)c(OC)c(OC)c2)c2ccc(OC)cc2)cc1 | ≤ 10% | ≤ 10% | ≤ 10% | ≤ 10%
12 | 0.7 | 0.64 µM |  | COc1ccc(/C=C/C(=O)OCCCCCN(C)CCCCCOC(=O)c2cc(OC)c(OC)c(OC)c2)cc1OC |  |  |  | 
13 | 0.63 | 3.7 µM |  | COc1cc2c(cc1OC)CN(CCC(=O)OCCCN(C)CCCOC(=O)/C=C/c1cc(OC)c(OC)c(OC)c1)CC2 |  |  |  | 
14 | 0.92 | 0.8 µM |  | COc1cc(/C=C/C(=O)OCCCNCCCOC(=O)/C=C/c2c3ccccc3cc3ccccc23)cc(OC)c1OC |  |  |  | 
15 | 0.34 |  | 0.7 µM | COc1ccc(/C=C/C(=O)OCCCN(C)CCCOC(=O)c2cc(OC)c(OC)c(OC)c2)cc1OC |  |  |  | 
16 | 0.28 |  | 0.5 µM | COc1cc(/C=C/C(=O)OCCCCCN(C)CCCCCOC(=O)C=C(c2ccccc2)c2ccccc2)cc(OC)c1OC |  |  |  | 
17 | 0.5 |  | 1.4 µM | COc1ccc(/C=C/C(=O)OCCCN(C)CCCOC(=O)/C=C/c2cc(OC)c(OC)c(OC)c2)cc1OC |  |  |  | 
18 |  |  |  | COc1ccc(CCN(C)CCCC(C#N)(c2ccc(OC)c(OC)c2)C(C)C)cc1OC (centres undefined) [VERAPAMIL] | ≤ 10% | ≤ 10% | ≤ 10% | ≤ 10%
19 | 0.66 | 0.16 µM |  | COc1cc(/C=C/C(=O)OCCCN(C)CCCOC(=O)C=C(c2ccccc2)c2ccccc2)cc(OC)c1OC | 20% | 20% | ≤ 10% | 20%
20 | 0.93 | 0.25 µM |  | COc1cc(/C=C/C(=O)OCCCN(C)CCCOC(=O)/C=C/c2c3ccccc3cc3ccccc23)cc(OC)c1OC |  |  |  | 
21 | 0.77 | 0.26 µM |  | COc1cc(/C=C/C(=O)OCCCN(C)CCCOC(=O)C(c2ccccc2)c2ccccc2)cc(OC)c1OC | ≤ 10% | ≤ 10% | ≤ 10% | ≤ 10%
